Activity calls are given as the source filed them. The rule behind the calls is not given here.
Key:
[1] = biological target: T1, Tyrosine-protein phosphatase non-receptor type 1 (Homo sapiens, UniProt P18031); assay: Inhibition of PTP1B expressed in Escherichia coli assessed as p-nitrophenol release from pNPP substrate preincubated for 10 mins
T1 sequence (P18031 whole entry): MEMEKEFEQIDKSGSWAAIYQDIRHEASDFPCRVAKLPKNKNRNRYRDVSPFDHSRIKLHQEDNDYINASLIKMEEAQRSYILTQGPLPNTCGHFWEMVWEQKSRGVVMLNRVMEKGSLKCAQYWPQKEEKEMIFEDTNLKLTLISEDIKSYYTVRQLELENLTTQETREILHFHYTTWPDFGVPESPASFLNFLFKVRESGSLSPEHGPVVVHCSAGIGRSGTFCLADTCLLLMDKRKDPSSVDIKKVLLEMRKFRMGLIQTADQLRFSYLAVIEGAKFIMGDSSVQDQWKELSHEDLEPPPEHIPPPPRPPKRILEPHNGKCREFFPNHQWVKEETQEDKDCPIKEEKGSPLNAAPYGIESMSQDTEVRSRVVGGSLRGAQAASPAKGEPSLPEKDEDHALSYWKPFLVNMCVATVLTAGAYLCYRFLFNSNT
How it was run: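 IC50 values against the PTP panel, with enzymes prepared as described in the supplementary material. Values are means ± SD of two or more experiments.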

Mus musculus [2] = assay: Antiobesity activity in high fat diet-fed diabetic C57BL/6J Jms Slc mouse model assessed as decrease in total cholesterol level in serum at 2.6 mg/day administered with food for 4 weeks; type: functional
How it was run: (§1)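 DIO mice were fed HFD for 8 wk, then HFD containing 0.1% w/w compound (about 2.6 mg/day/mouse) for 4 wk. At the end of feeding, mice were deprived of food overnight. Serum total cholesterol, triglyceride and NEFA were then measured. Values are mean ± SEM.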

Mus musculus [3] = assay: Antidiabetic activity in high fat diet-fed diabetic C57BL/6J Jms Slc mouse model assessed as normalization of blood glucose level at 2.6 mg/day administered with food for 4 weeks measured 60 mins after last dose by glucose tolerance test; type: functional, organism-based
How it was run: (§2)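 Mice were male C57BL/6J Jms Slc, 5 wk old after 1 wk acclimatization. They were fed a 45%-fat HFD for 8 wk, then HFD with compound mixed in (1.0 g/kg diet, about 2.6 mg/day/mouse, 78 mg/day/kg) for 4 wk. Each mouse was fasted 6 h from the start of the light cycle and fasting glucose was measured. Glucose 1.0 g/kg was then given i.p., with readings at 60 and 90 min.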

Mus musculus [4] = assay: Antiobesity activity in high fat diet-fed diabetic C57BL/6J Jms Slc mouse model assessed as decrease in non-esterified free fatty acid level in serum at 2.6 mg/day administered with food for 4 weeks; type: functional; how it was run: as §1
Mus musculus [5] = assay: Antiobesity activity in high fat diet-fed diabetic C57BL/6J Jms Slc mouse model assessed as decrease in serum triglyceride level at 2.6 mg/day administered with food for 4 weeks; type: functional; how it was run: as §1
Mus musculus [6] = assay: Antiobesity activity in high fat diet-fed diabetic C57BL/6J Jms Slc mouse model assessed as reduction in body weight at 2.6 mg/day administered with food for 4 weeks; type: functional
How it was run: (§3)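 DIO male C57BL/6J Jms Slc mice were fed a 45%-fat HFD for 8 wk, then HFD with 0.1% w/w compound in feed (about 2.6 mg/day/mouse) for 4 wk. A 10%-fat LFD lean group ran throughout. Measures were weight gain, feed efficiency (weight gain/kcal ×100), and epididymal and retroperitoneal fat pad weights. n = 8/group; mean ± SEM; one-way ANOVA.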

[7] = biological target: T2, Tyrosine-protein phosphatase non-receptor type 1 (Homo sapiens) (UniProt P18031); assay: Competitive inhibition of PTP1B expressed in Escherichia coli
T2 sequence (whole entry): T1 sequence (P18031 whole entry)

Mus musculus [8] = assay: Toxicity in high fat diet-fed diabetic C57BL/6J Jms Slc mouse model assessed as dark-brownish spots in liver at 4.8 mg/day administered with food for 4 weeks; conditions: in vivo, po, 672 h
Mus musculus [9] = assay: Antidiabetic activity in high fat diet-fed diabetic C57BL/6J Jms Slc mouse model assessed as normalization of blood glucose level at 2.6 mg/day administered with food for 4 weeks measured 90 mins after last dose by glucose tolerance test; type: functional, organism-based; how it was run: as §2
Mus musculus [10] = assay: Antiobesity activity in high fat diet-fed diabetic C57BL/6J Jms Slc mouse model assessed as decrease in epididymal fat at 2.6 mg/day administered with food for 4 weeks; type: functional; how it was run: as §3
Mus musculus [11] = assay: Antiobesity activity in high fat diet-fed diabetic C57BL/6J Jms Slc mouse model assessed as weight gain/kcal at 2.6 mg/day administered with food for 4 weeks; type: functional; how it was run: as §3
Mus musculus [12] = assay: Antiobesity activity in high fat diet-fed diabetic C57BL/6J Jms Slc mouse model assessed as decrease in retroperitoneal fat at 2.6 mg/day administered with food for 4 weeks; type: functional; how it was run: as §3
[13] = biological target: T3, Peroxisome proliferator-activated receptor gamma (Homo sapiens, UniProt P37231); assay: Agonist activity at PPARgamma expressed in HepG2 cells co-expressing PPRE assessed as transcriptional activation after 24 hrs by luciferase reporter gene assay; type: functional, cell-based
T3 sequence (P37231 whole entry): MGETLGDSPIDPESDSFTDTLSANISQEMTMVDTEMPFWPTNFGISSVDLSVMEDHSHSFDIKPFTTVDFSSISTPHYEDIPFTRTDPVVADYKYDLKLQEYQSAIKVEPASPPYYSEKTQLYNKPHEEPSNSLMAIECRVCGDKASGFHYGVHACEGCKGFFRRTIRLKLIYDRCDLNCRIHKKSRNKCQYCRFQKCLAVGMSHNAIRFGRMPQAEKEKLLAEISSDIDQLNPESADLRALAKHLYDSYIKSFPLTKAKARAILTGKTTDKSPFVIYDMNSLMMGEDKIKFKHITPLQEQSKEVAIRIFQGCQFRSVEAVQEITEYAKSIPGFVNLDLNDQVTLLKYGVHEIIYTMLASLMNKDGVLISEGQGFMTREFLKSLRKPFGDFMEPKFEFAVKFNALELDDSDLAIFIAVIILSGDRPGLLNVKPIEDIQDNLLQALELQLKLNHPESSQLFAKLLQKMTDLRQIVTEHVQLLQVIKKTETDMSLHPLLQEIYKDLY
How it was run: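 HepG2 cells were transfected with a PPRE-driven luciferase reporter plus CMV-βGal. The basic luciferase reporter without a PPRE site served as the negative control. Compounds were added 6 h after transfection. Cells were lysed 24 h later. Luciferase activity was read on a luminometer and normalized to β-galactosidase for transfection efficiency. Two independent experiments; error as SEM.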

[14] = biological target: T4, Peroxisome proliferator-activated receptor gamma (Homo sapiens) (UniProt P37231); assay: Agonist activity at PPARgamma expressed in HepG2 cells co-expressing PPRE assessed as concentration required for maximal activation after 24 hrs by luciferase reporter gene assay; type: functional, cell-based
T4 sequence (whole entry): T3 sequence (P37231 whole entry)

Row | Structure (SMILES) | IC50 [1] [µM] | other results
1 | O=C1NC(=O)/C(=C/c2cc(Br)c(OCc3ccc(C(F)(F)F)cc3)cc2OCc2ccc(C(F)(F)F)cc2)S1 | 1.4 | 
2 | O=C1NC(=O)/C(=C/c2cc(Br)ccc2OCc2cc(C(F)(F)F)cc(C(F)(F)F)c2)S1 |  | Activity (Mus musculus [2]): 125 mg/dL; Activity (Mus musculus [3]): Active; Activity (Mus musculus [4]): 0.22 mM; Activity (Mus musculus [5]): 78 mg/dL; Activity (Mus musculus [6]): 2.16 g; inhibition [7]: Active; Activity (Mus musculus [8]): Toxic; Activity (Mus musculus [9]): Active; Activity (Mus musculus [10]): 1.27 g; feed efficiency (Mus musculus [11]): 0.68 g/100 kcal; Activity (Mus musculus [12]): 0.42 g; EC50 [13]: 0.87 µM; Activity [14]: 4 µM
3 | Cc1ccc(S(=O)(=O)Oc2ccc(/C=C3\SC(=O)NC3=O)c(OS(=O)(=O)c3ccc(C)cc3)c2)cc1 | 16 | 
4 | O=C1NC(=O)/C(=C/c2ccc(OCc3ccc(S(=O)(=O)N4CCOCC4)cc3)cc2OCc2ccc(C(F)(F)F)cc2)S1 | 19 | 
5 | O=C1NC(=O)/C(=C/c2ccc(OCc3ccccc3)cc2OCc2ccccc2)S1 | 10 | 
6 | O=C1NC(=O)/C(=C/c2ccc(OCc3ccc(F)cc3)cc2OCc2ccc(C(F)(F)F)cc2)S1 | 4 | 
7 | O=C1NC(=O)/C(=C/c2ccc(OCc3ccccc3)cc2OCc2ccc(F)cc2)S1 | 9 | 
8 | O=C1NC(=O)/C(=C/c2ccc(OS(=O)(=O)c3ccc(Br)cc3)cc2OCc2ccc(S(=O)(=O)N3CCOCC3)cc2)S1 | 14 | 
9 | Cc1ccc(S(=O)(=O)Oc2ccc(/C=C3\SC(=O)NC3=O)c(OCc3ccc(C(F)(F)F)cc3)c2)cc1 | 2.3 | 

Now from value to compound, other results behind:

Row | IC50 [1] [µM] | Structure (SMILES) | other results
10 | 9 | O=C1NC(=O)/C(=C/c2ccc(OCc3ccc(F)cc3)cc2OCc2ccccc2)S1 | 
11 | 2 | Cc1ccc(S(=O)(=O)Oc2cc(OCc3cc(C(F)(F)F)cc(C(F)(F)F)c3)c(/C=C3\SC(=O)NC3=O)cc2Br)cc1 | 
12 | 6 | O=C1NC(=O)/C(=C/c2ccc(OCc3ccc(NC(=O)c4cccc(C(F)(F)F)c4)cc3)cc2OCc2ccc(C(F)(F)F)cc2)S1 | 
13 | 11 | Cc1ccc(S(=O)(=O)Oc2ccc(/C=C3\SC(=O)NC3=O)c(OCc3ccc(NC(=O)c4cccc(C(F)(F)F)c4)cc3)c2)cc1 | 
14 | 4 | O=C1NC(=O)/C(=C/c2ccc(OCc3ccccc3)cc2OCc2ccc(C(F)(F)F)cc2)S1 | 
15 | 12 | O=C1NC(=O)/C(=C/c2ccc(OCc3ccccn3)cc2OCc2ccc(C(F)(F)F)cc2)S1 | 
16 | 136 | O=C(O)COc1cc(OCc2ccccc2)ccc1/C=C1\SC(=O)NC1=O | 
17 | 9 | O=C1NC(=O)/C(=C/c2ccc(OCc3ccc(C(F)(F)F)cc3)cc2OCc2ccc(C(F)(F)F)cc2)S1 | 
18 | 6 | O=C1NC(=O)/C(=C/c2ccc(OS(=O)(=O)c3ccc(Br)cc3)cc2OCc2ccc(C(F)(F)F)cc2)S1 | 
19 | 12 | O=C1NC(=O)/C(=C/c2ccc(OCc3cccnc3)cc2OCc2ccc(C(F)(F)F)cc2)S1 | 
20 | 8 | O=C1NC(=O)/C(=C/c2ccc(OCc3ccc(F)cc3)cc2OCc2ccc(F)cc2)S1 | 
21 | 33 | CC(=O)Nc1ccc(COc2cc(OS(=O)(=O)c3ccc(C)cc3)ccc2/C=C2\SC(=O)NC2=O)cc1 | 

From ChEMBL document CHEMBL1800016, “Novel thiazolidinedione derivatives with anti-obesity effects: dual action as PTP1B inhibitors and PPAR-γ activators” (Bioorg Med Chem Lett, 2010)
